Data set [1] concerns Sapajus apella. The experiment in a line: Iron-clearing efficiency in iron-overloaded Cebus apella assessed as feces iron excretion at 75 umol/kg, po measured daily once for 5 days by lame absorption spectroscopy relative to control. The class given is functional.
For data set [2], the system named is Rattus norvegicus. Put plainly: Renal toxicity in Sprague-Dawley rat at 384 umol/kg, po qd for 10 days. The settings on record: in vivo, 240 h. It is filed as organism-based. In outline: (§1)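 Male Sprague-Dawley rats (300–350 g), fasted overnight, were dosed orally once daily for 10 d. Dosing was 384 μmol/kg/d (capsules or by gavage as monosodium salt) or 192 μmol/kg/d (capsules). Age-matched untreated controls. Rats were euthanized 24 h after the last dose (day 11), and extensive tissues were examined histopathologically.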

In data set [3] the test system is Rattus norvegicus. The experiment in a line: Toxicity in Sprague-Dawley rat assessed as mild to moderate vacuolar degeneration of proximal tubular epithelial cells at 384 umol/kg, po qd for 10 days. The class given is organism-based, Epithelial cell. The note with it: in vivo, 240 h. The method in brief: as §1
Data set [4] can be described thus: Ratio of iron-clearing efficiency in iron-overloaded Cebus apella at 75 umol/kg, po to iron-clearing efficiency in non-iron-overloaded and bile duct-cannulated Sprague-Dawley rat at 300 umol/kg, po after 48 hrs. The class given is functional, organism-based. The method in brief: (§2)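 Iron-overloaded Cebus apella (3.5–4 kg; iv iron dextran to about 500 mg Fe/kg, ≥60 days before use) dosed orally at 75 μmol/kg, by gavage as monosodium salt (1 equiv NaOH in distilled water) or in capsules. Feces and urine collected every 24 h from 4 days pre-drug to 5 days post-drug; iron by flame absorption spectroscopy. ICE = 2-day post-drug iron minus 4-day baseline average, divided by theoretical output (2:1 ligand:iron); percent. Performance ratio = mean primate ICE/rodent ICE.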

The test system of data set [5] is Rattus norvegicus. Put plainly: Iron-clearing efficiency in non-iron-overloaded and bile duct-cannulated Sprague-Dawley rat assessed as bile iron excretion at 300 umol/kg, po up to 48 hrs. It is filed as functional, organism-based. In outline:
(§3)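 Non-iron-overloaded male Sprague-Dawley rats (400–450 g), bile duct-cannulated, given a single oral dose of 300 μmol/kg, either by gavage as monosodium salt or in capsules. Bile was collected at 3 h intervals for up to 48 h and urine every 24 h. Iron was measured by flame absorption spectroscopy. ICE = 24-h iron excretion of treated rats minus controls, divided by theoretical output (2:1 ligand:iron); percent. Mean ± SEM; one-tailed t-test.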

Data set [6] concerns Sapajus apella. Put plainly: Iron-clearing efficiency in iron-overloaded Cebus apella assessed as urine iron excretion at 75 umol/kg, po measured daily once for 5 days by lame absorption spectroscopy relative to control. It is filed as functional.
The test system of data set [7] is Rattus norvegicus. The experiment in a line: Iron-clearing efficiency in non-iron-overloaded and bile duct-cannulated Sprague-Dawley rat at 300 umol/kg, po after 48 hrs relative to control. The class given is functional. In outline:
as §3

The test system of data set [8] is Rattus norvegicus. The experiment in a line: Iron-clearing efficiency in non-iron-overloaded and bile duct-cannulated Sprague-Dawley rat assessed as urine iron excretion at 300 umol/kg, po after 48 hrs relative to control. The class given is functional.
For data set [9], the system named is Rattus norvegicus. Put plainly: Toxicity in Sprague-Dawley rat assessed as histopathological examination at 192 umol/kg, po qd for 10 days. The class given is organism-based. The note with it: in vivo, 240 h. The method in brief: as §1
Data set [10] has as its system Rattus norvegicus. Put plainly: Iron-clearing efficiency in non-iron-overloaded and bile duct-cannulated Sprague-Dawley rat assessed as reduction of renal iron content at 192 umol/kg, po qd for 10 days relative to control. The class given is functional. Set-up: scale not given: the % may be the effect or the level left. The method in brief: (§4)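 Male Sprague-Dawley rats (300–350 g) were fasted overnight and dosed orally once daily for 10 d. Dosing was 384 μmol/kg/d in gelatin capsules (n = 5) or by gavage as monosodium salt (n = 10), or 192 (n = 6) or 384 μmol/kg/d (n = 5) in capsules. Rats were fed ~3 h post-dose. Age-matched untreated controls (n = 12). Kidney, liver, heart and pancreas were taken on day 11, wet-ashed (120 °C, then H2O2), and iron was measured by flame absorption spectroscopy.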

Data set [11] relates to Rattus norvegicus. The experiment in a line: Iron-clearing efficiency in non-iron-overloaded and bile duct-cannulated Sprague-Dawley rat assessed as reduction of cardiac iron content at 384 umol/kg, po qd for 10 days relative to control. The class given is functional, organism-based. The settings on record: Heart. The method in brief:
as §4

Data set [12] deals with Rattus norvegicus. The experiment in a line: Iron-clearing efficiency in non-iron-overloaded and bile duct-cannulated Sprague-Dawley rat assessed as reduction of liver iron content at 192 umol/kg, po qd for 10 days relative to control. Set-up: scale not given: the % may be the effect or the level left. The class given is functional. In outline: as §4
Data set [13] has as its system Rattus norvegicus. Put plainly: Iron-clearing efficiency in non-iron-overloaded and bile duct-cannulated Sprague-Dawley rat assessed as reduction of renal iron content at 384 umol/kg, po qd for 10 days relative to control. The class given is functional. On the set-up: scale not given: the % may be the effect or the level left. In outline:
as §4

The subject of data set [14] is Rattus norvegicus. The experiment in a line: Iron-clearing efficiency in non-iron-overloaded and bile duct-cannulated Sprague-Dawley rat assessed as reduction of cardiac iron content at 192 umol/kg, po qd for 10 days relative to control. The class given is functional, organism-based. The note with it: Heart. The method in brief: as §4
Data set [15] relates to Rattus norvegicus. The experiment in a line: Iron-clearing efficiency in non-iron-overloaded and bile duct-cannulated Sprague-Dawley rat assessed as reduction of pancreatic iron content at 384 umol/kg, po qd for 10 days relative to control. The class given is functional, organism-based. In outline:
as §4

Data set [16] relates to Rattus norvegicus. The experiment in a line: Iron-clearing efficiency in non-iron-overloaded and bile duct-cannulated Sprague-Dawley rat assessed as time required to maximum bile iron excretion at 300 umol/kg, po after 12 to 15 hrs. The class given is functional, organism-based. In outline:
as §3

Data set [17] is described as follows: Octanol-water partition coefficient, log P in Tris buffer at pH 7.4 by shake flask method. It is filed as physicochemical. In outline:
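Octanol/water partition was measured at pH 7.4 (Tris buffer) by the shake-flask direct method. The fraction of drug in octanol is expressed as log P_app.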

In data set [18] the test system is Rattus norvegicus. The experiment in a line: Iron-clearing efficiency in non-iron-overloaded and bile duct-cannulated Sprague-Dawley rat assessed as reduction of liver iron content at 384 umol/kg, po qd for 10 days relative to control. The class given is functional. On the set-up: scale not given: the % may be the effect or the level left. The method in brief:
as §4

The subject of data set [19] is Rattus norvegicus. Put plainly: Iron-clearing efficiency in non-iron-overloaded and bile duct-cannulated Sprague-Dawley rat assessed as reduction of pancreatic iron content at 192 umol/kg, po qd for 10 days relative to control. The class given is functional, organism-based. In outline: as §4
Data set [20] deals with Sapajus apella. Put plainly: Iron-clearing efficiency in iron-overloaded Cebus apella at 75 umol/kg, po measured daily once for 2 days by flame absorption spectroscopy relative to control. It is filed as functional. The method in brief:
as §2

Structures are written as SMILES. Activity calls are given as the source filed them. The rule behind the calls is not given here.

Broadly, the logD is lipophilicity at a set pH, counting ionised and neutral species. For `CCOC(=O)[C@@]1(C)CSC(c2ccc(OCCOCCOC)cc2O)=N1`, the Activity with Sapajus apella [1] was 98%; in the data set on Rattus norvegicus [2] it was “Toxic”; with Rattus norvegicus [3] it was “Toxic”; with Sapajus apella [6], 2%; in the data set on Rattus norvegicus [7], 25.9%; in the data set on Rattus norvegicus [8], 1%. The Activity entry in the data set with Rattus norvegicus [9] is on record as “Non-toxic”; with Rattus norvegicus [10], 12.6%; in the data set with Rattus norvegicus [12] it was 27%; with Rattus norvegicus [13], 32.1%; in the data set on Rattus norvegicus [18], 59.1%; in the data set with Sapajus apella [20] it was 8.8%. Moreover, the Ratio in data set [4] worked out at 0.3. Besides, in the data set with Rattus norvegicus [5], the result was Active. The result in the data set on Rattus norvegicus [11], in the data set on Rattus norvegicus [14], with Rattus norvegicus [15], in the data set on Rattus norvegicus [16] and in the data set on Rattus norvegicus [19] was inactive. The logD in [17] was determined as 3.

The record behind these values is ChEMBL document CHEMBL1156979, “The impact of polyether chain length on the iron clearing efficiency and physiochemical properties of desferrithiocin analogues” (J Med Chem, 2010).
